Source: PubChem BioAssay (several laboratories)
UCH37 DUB inh: human UCH37 deubiquitinating enzyme inhibition. purified proteasome/UCH37, Ub-AMC cleavage fluorescence. inhibition, % (no concentration beside the values). Q9Y5K5. actives 0.33% (n = 330,000);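 active = mean inhibition over replicate wells above about 20%, limit read from the data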;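 also: 0% = compound-free wells with enzyme and 100% = wells lacking proteasome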
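system = Proteasome-associated human UCH37 deubiquitinase | amount = 0.15 nM proteasome as dispensed | medium = pH 7.4 Tris-HCl (50 mM) with ovalbumin, ATP-MgCl2, DTT | incubation = 30 min preincubation with enzyme, 25 min cleavage at room temperature | detection = AMC fluorescence 355/460 nm | read-out basis = percent inhibition | controls = no-proteasome and no-compound wells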
MEKK2wt PB1 HTS: raises or lowers MEK5 binding to wildtype human MEKK2 PB1 domain; Q9Y2U5; binding response (% of control), % at 10 µM; bead flow cytometry, Alexa488-MEK5 binding to MEKK2 WT; actives lie on both sides; actives 1.1% (n = 290,000); in the data active = binding response below about 67% or above about 130%; inconclusive = no clear call, values can overlap the other calls; inactive = in between
UBC13 inh: inhibitors of human UBC13 polyubiquitin chain formation | actives 0.47% (n = 330,000) | TR-FRET | inhibition, % at 20 µM; in the data active = inhibition above about 45%, passing the limit was not always enough; inconclusive = no clear call, values can overlap the other calls
MEKK2 mut-MEK5: signal of MEK5 binding to mutant human MEKK2 PB1 domain. bead flow cytometry, Alexa488-MEK5 binding to MEKK2 mutant. percent response, % at 10 µM. actives 0.35% (n = 290,000). AID 1530; in the data active = percent response above about 24%, passing the limit was not always enough
MEKK3 PB1 HTS: raises or lowers MEK5 binding to the human MEKK3 PB1 domain; binding response (% of control), % at 10 µM; AID 1529; bead-based flow cytometry, Alexa488-MEK5 binding to MEKK3; actives lie on both sides; 0 = blocked by unlabeled MEK5, 100 = vehicle; Q99759; actives 1.4% (n = 290,000);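 active = binding response more than 3 SD above or below the average of its plate-row segment, actives on both sides; inconclusive = wells at one plate position flagged as instrument error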;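 also: Alexa488 bead fluorescence after subtracting the streptavidin-only scavenger bead signal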
Apaf-1 inh: inhibitors of human Apaf-1 apoptosome; O14727; reconstituted apoptosome caspase-3 activity, DEVD-Rh110 fluorescence; inhibition, % at 20 µM; actives 0.71% (n = 330,000); active = inhibition of at least 40% at 20 µM;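 also: plate controls were DMSO wells for no effect and DEVD-CHO caspase inhibitor wells for full effect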
Target sequence (O14727 whole entry, looked up): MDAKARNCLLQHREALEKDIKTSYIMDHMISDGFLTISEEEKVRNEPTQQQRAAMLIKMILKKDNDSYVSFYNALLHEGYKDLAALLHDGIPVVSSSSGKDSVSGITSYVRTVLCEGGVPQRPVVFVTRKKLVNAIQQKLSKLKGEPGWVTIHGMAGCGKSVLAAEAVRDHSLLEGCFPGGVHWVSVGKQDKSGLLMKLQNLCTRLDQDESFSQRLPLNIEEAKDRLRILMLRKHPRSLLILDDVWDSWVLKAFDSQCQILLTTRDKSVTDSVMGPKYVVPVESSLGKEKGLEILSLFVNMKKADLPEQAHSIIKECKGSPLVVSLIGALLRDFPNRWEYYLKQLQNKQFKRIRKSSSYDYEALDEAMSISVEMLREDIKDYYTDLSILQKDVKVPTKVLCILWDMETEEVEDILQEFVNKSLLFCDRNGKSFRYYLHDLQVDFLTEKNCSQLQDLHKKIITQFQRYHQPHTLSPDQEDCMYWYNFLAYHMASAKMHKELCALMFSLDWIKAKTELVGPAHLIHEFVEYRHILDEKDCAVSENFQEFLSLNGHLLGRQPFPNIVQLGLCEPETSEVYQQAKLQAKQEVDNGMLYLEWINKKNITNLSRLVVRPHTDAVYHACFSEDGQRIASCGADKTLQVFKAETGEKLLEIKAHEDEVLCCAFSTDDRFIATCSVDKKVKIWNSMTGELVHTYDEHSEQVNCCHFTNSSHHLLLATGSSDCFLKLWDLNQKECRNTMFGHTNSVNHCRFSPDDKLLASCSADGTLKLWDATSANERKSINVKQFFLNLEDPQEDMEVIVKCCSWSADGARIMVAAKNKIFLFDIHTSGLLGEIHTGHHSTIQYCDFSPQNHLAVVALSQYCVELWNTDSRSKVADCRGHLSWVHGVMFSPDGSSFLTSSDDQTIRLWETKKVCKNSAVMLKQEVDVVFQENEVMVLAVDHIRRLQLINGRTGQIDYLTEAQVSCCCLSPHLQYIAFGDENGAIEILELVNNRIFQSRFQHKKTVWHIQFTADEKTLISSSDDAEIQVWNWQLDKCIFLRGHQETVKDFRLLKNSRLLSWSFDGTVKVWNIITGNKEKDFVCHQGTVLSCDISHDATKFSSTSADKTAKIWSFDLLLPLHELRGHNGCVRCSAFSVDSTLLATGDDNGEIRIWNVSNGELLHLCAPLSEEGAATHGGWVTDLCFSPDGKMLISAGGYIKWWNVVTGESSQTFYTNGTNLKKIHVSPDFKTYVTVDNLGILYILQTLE
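System – cell-free apoptosome with Apaf-1, procaspase-3 and caspase-9 · Buffer or medium – pH 7.5 Hepes buffer with CHAPS, BSA, DTT · Also added – cytochrome c with DEVD-Rh110 · Times – 30 min compound preincubation, 50 min activation, room temperature · Technique – Rh110 fluorescence intensity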
MEKK2wt confirm: raises or lowers MEK5 binding to wildtype human MEKK2, retest; shares compounds with MEKK3 PB1 HTS; bead flow cytometry, Alexa488-MEK5 binding to MEKK2 WT; actives lie on both sides; binding response (% of control), % at 10 µM; actives 2.4% (n = 5,900); AID 1892; in the data active = binding response below about 16% or above about 210%; inactive = in between
MEKK2mut-MEK5: signal of MEK5 binding to mutant human MEKK2, retest; shares compounds with MEKK3 PB1 HTS; bead flow cytometry, Alexa488-MEK5 binding to MEKK2 mutant; percent response, % at 10 µM; actives 2% (n = 5,900); AID 1893; in the data active = percent response mostly above about 71%, no sharp cut-off; inactive = mostly below about 38%;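 also: higher means compound restores mutant binding toward wildtype level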
MEKK3 confirm: MEKK3-MEK5 PB1 inhibition, single concentration confirmation; binding response (% of control), % at 10 µM; shares compounds with MEKK3 PB1 HTS; actives 1.8% (n = 5,900); bead flow cytometry, Alexa488-MEK5 binding to MEKK3; stronger effect = lower value;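 active = binding response below 72% of control, or above a set upper limit, though filed actives all read lower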;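 also: 100% = DMSO only wells and 0% = binding blocked by excess unlabeled MEK5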
Casp3 counter: caspase-3 inhibition (UBC13 counter-screen) | shares compounds with UBC13 inh | actives 4% (n = 1,400) | inhibition, % at 20 µM | Recombinant caspase-3, Caspase-Glo 3/7 luminescence, 60 min;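 active = mean inhibition across replicates above about 26%, limit read from the data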;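 also: plate controls were DMSO with caspase-3 for no effect and DMSO wells lacking enzyme for full effect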
UBC13 confirm: human UBC13 polyubiquitin inhibition, confirmed | actives 68% (n = 1,400) | shares compounds with UBC13 inh | UBC13 polyubiquitination, TR-FRET, biochemical | AID 488859 | inhibition, % at 10 µM; in the data active = inhibition above about 45%; inconclusive = no clear call, values can overlap the other calls
Numbers without * were called inactive; ? = inconclusive; nt = no result given; [ ] = dose if it differs, or a comment. Shown are actives, neighbours in structure and some others; about 3% of the full set was active somewhere.

SMILES | UCH37 DUB inh | MEKK2wt PB1 HTS | UBC13 inh | MEKK2 mut-MEK5 | MEKK3 PB1 HTS | Apaf-1 inh | MEKK2wt confirm | MEKK2mut-MEK5 | MEKK3 confirm | Casp3 counter | UBC13 confirm
CCN(Cc1ccccc1)S(=O)(=O)c1ccc(C(=O)N(CCCN(C)C)c2nc3cc4c(cc3s2)OCO4)cc1 | 3.3 | 202.0* | 64.3* | 39.0* | 107.0 | 23.2 | 203.0 | 56.0 | 106.0 | -3.4 | 104.4*
CCc1ccc(Nc2n[n+](-c3ccccc3)c(/C=C/c3ccccc3)s2)cc1 | -0.5 | 189.0* | 69.9* | 25.0* | 108.0 | 17.9 | 178.0 | 49.0 | 102.0 | 3.8 | 24.0
CCOC(=O)CCc1nc2ccccc2[nH]1 | -1.1 | 109.0 | -3.0 | 6.0 | 108.0 | -19.2 | nt | nt | nt | nt | nt
CCOC(=O)c1ccc(NC(=O)c2nc(SC)ncc2Cl)cc1 | 2.7 | 102.0 | -5.4 | 1.0 | 101.0 | 16.9 | nt | nt | nt | nt | nt
Cc1ccc2nc(N(CCCN(C)C)C(=O)c3sc4ccccc4c3Cl)sc2c1 | 2.6 | 155.0* | 49.2* | 9.0 | 133.0* | 3.2 | 184.0 | 54.0 | 109.0 | -3.8 | 63.9*
Cc1nc(Nc2cnc(/C=C/c3cc(C(=O)Nc4cccc(C(F)(F)F)c4)ccc3C)cn2)cc(N2CCNCC2)n1 | -25.5 | 136.0 | 88.4* | 10.0 | 47.0*[inhibitor] | 74.7* | 128.0 | 15.0 | 43.0* | 4.7 | 115.6*
O=C(O)CCn1cc(-c2ccc(Cl)cc2)nc1-c1ccc(Cl)nc1 | 0.3 | nt | 2.6 | nt | nt | -4.4 | nt | nt | nt | nt | nt
COc1ccccc1NC(=O)CN1CCC(n2c(C)nc3cc(F)ccc32)CC1 | -0.2 | 2.0*[inhibitor] | 103.6* | -16.0 | 2.0*[inhibitor] | 13.6 | 106.0 | 5.0 | 106.0 | 2.0 | 111.7*
COC(=O)c1ccccc1NC(=O)Cn1c(=O)n(CCC(=O)NC2CCN(Cc3ccccc3)CC2)c(=O)c2ccccc21 | 0.5 | 104.0 | 11.3 | -2.0 | 97.0 | -20.5 | nt | nt | nt | nt | nt
COC(=O)c1ccc(C23CC4(C2)[C@H](CN(Cc2ccc(-c5ccccc5)cc2)[C@@H]4c2ccccc2)C3c2ccc(Cl)nc2)cc1 (stereo not given in full) | 1.7 | 107.0 | -45.2 | 4.0 | 105.0 | 29.6 | nt | nt | nt | nt | nt
COc1ccc(C(=O)Nc2ccc(C(=O)Nc3cccc(C)c3)cc2)cc1 | 0.5 | 102.0 | 5.1 | -2.0 | 99.0 | -10.4 | nt | nt | nt | nt | nt
C#CCOCCOCCOCCNc1nc(N2CCN(C(=O)[C@H]([C@@H](C)CC)n3cc([C@@H](N)Cc4ccc(O)cc4)nn3)CC2)nc(N2CCN(C(=O)[C@H](CCCCN)n3cc([C@@H](N)C(C)CC)nn3)CC2)n1 (stereo not given in full) | 4.3 | 176.0* | 66.8* | 48.0 | 117.0 | 22.2 | 137.0 | 17.0 | 103.0 | -4.4 | 50.5*
O=C(O)c1ccc(S(=O)(=O)c2ccc([N+](=O)[O-])cc2[N+](=O)[O-])cc1 | 14.0 | 108.0 | -4.9 | 7.0 | 102.0 | -0.4 | nt | nt | nt | nt | nt
CCOC(=O)c1sc(Nc2ccccc2Cl)nc1C | 1.9 | 106.0 | 13.0 | 1.0 | 102.0 | 18.9 | nt | nt | nt | nt | nt
C#CCOCCOCCOCCNc1nc(N2CCN(C(=O)[C@H]([C@@H](C)CC)n3cc([C@@H](N)CC(C)C)nn3)CC2)nc(N2CCN(C(=O)[C@H]([C@@H](C)CC)n3cc([C@@H](N)CC(C)C)nn3)CC2)n1 | -1.0 | 223.0* | 66.1* | 87.0* | 116.0 | 9.6 | 180.0 | 45.0 | 104.0 | -0.9 | 55.8*
COc1ccc(C)cc1Nc1n[n+](-c2ccccc2)c(-c2ccc(OC)c(OC)c2OC)s1 | 5.7 | 149.0* | 47.9* | 12.0 | 94.0 | 17.5 | 144.0 | 26.0 | 106.0 | -4.1 | 30.5
NC(N)=N/N=C/c1ccc2cccc(OCc3ccccc3)c2n1 | nt | 148.0* | 50.1* | 31.0 | 104.0 | 4.4 | 2.0*[inhibitor] | -47.0 | 2.0* | -0.6 | 41.2
O=C(Cn1nc(CNc2ccc(Br)cc2)[n+]2c1CCCCC2)c1ccc([N+](=O)[O-])cc1 | 4.3 | 146.0* | 51.6* | 33.0 | 103.0 | 25.3 | 132.0 | 19.0 | 96.0 | 0.2 | 45.8*
Cc1cc(C)c2nc(NCCCNC(=S)NCCCN(C)C)c(C#N)cc2c1 | -79.0 | 164.0* | 50.0* | 37.0 | 97.0 | 9.5 | 165.0 | 42.0 | 109.0 | 5.4 | 42.3
CC(NC(=O)/C(C#N)=C1\N=C(NC(=O)c2cccs2)c2ccccc21)c1ccccc1 (stereo not given) | 4.6 | 89.0 | -1.4 | -1.0 | 117.0 | 9.2 | nt | nt | nt | nt | nt
CCCOc1ccc(/C=N/NC(=O)CSCc2ccc([N+](=O)[O-])cc2)cc1OCC | nt | 106.0 | 90.4* | 1.0 | 135.0* | 12.7 | 104.0 | 8.0 | 106.0 | -3.5 | 93.3*
COc1ccc(CN(CCCN2CCOCC2)C(=O)Nc2cccc(Cl)c2)cc1OC | 2.9 | 106.0 | 1.3 | 7.0 | 101.0 | 5.6 | nt | nt | nt | nt | nt
CN(C)CCCN(C(=O)c1ccc(C(=O)c2ccccc2)cc1)c1nc2cc3c(cc2s1)OCCO3 | 7.6 | 166.0* | 92.0* | 27.0* | 107.0 | 16.7 | 155.0 | 23.0 | 107.0 | 4.9 | 111.5*
